In ChEMBL document CHEMBL3526146, “In vitro and in vivo metabolism and pharmacokinetics of BMS-562086, a potent and orally bioavailable corticotropin-releasing factor-1 receptor antagonist” (Drug Metab Dispos, 2012):

How the values were obtained:
[1] = Drug metabolism in mouse liver microsomes assessed as BMS-572273 metabolite level at 100 uM after 1 hr in presence of NADPH; assay type: ADME
Procedure, shortened: (§1)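 Liver microsomes (1 mg/ml protein) in 100 mM phosphate buffer with 100 µM test compound. Reaction started by adding NADPH (1 mM), then run at 37°C for 1 h in a shaking water bath, in duplicate. Controls lacked microsomal protein or NADPH; 7-ethoxycoumarin (100 µM) was the positive control. Metabolites identified by LC/MS/MS.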

[2] = Drug metabolism in mouse hepatocytes assessed as BMS-572273 metabolite level at 25 uM after 3 hrs by LC-MS/MS analysis; assay type: ADME, cell-based, Hepatocyte
Procedure, shortened: (§2)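 Hepatocytes checked for viability by trypan blue exclusion, then diluted in Krebs-Henseleit buffer to 1.0 × 10^6 cells/ml. Incubated in duplicate with 25 µM compound at 37°C for 3 h on an orbital shaker (80 rpm) under 95/5 O2/CO2. Negative control had no cells. Stopped with ice-cold acetonitrile, sonicated, centrifuged; supernatant analysed by LC/MS/MS.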

[3] = Detection of compound level in cynomolgus monkey cryopreserved hepatocytes treated with 25 uM of BMS-562086 after 3 hrs by LC-MS/MS analysis; assay type: ADME, cell-based, Macaca fascicularis, Hepatocyte
Procedure, shortened: (§3)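 Mouse, rat, dog, monkey and human hepatocytes (trypan blue viability checked) at 1.0×10^6 cells/ml in Krebs-Henseleit buffer were incubated with 25 µM compound, in duplicate. Conditions were 37°C, 95/5 O2/CO2, orbital shaking, 3 h. 7-Ethoxycoumarin and 7-hydroxycoumarin (100 µM) served as positive controls, with a cell-free negative control. Reactions were quenched with ice-cold acetonitrile, then sonicated and centrifuged; supernatants were analysed by LC/MS/MS.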

[4] = Drug metabolism in cynomolgus monkey liver microsomes assessed as DPH-124921 metabolite level at 100 uM after 1 hr in presence of NADPH; assay type: ADME, Macaca fascicularis
Procedure, shortened: (§4)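 Mouse, rat, dog, monkey and human liver microsomes (1 mg/ml protein) were incubated with 100 µM compound in 100 mM phosphate buffer. Reactions were started with 1 mM NADPH and run 1 h at 37°C in duplicate. Controls lacked protein or NADPH, plus a 7-ethoxycoumarin (100 µM) positive control. Metabolites were identified by LC/MS/MS.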

[5] = Drug metabolism in cynomolgus monkey cryopreserved hepatocytes assessed as DPH-123554 metabolite level at 25 uM after 3 hrs by LC-MS/MS analysis; assay type: ADME, cell-based, Macaca fascicularis, Hepatocyte; procedure, shortened: as §3
[6] = Drug metabolism in cynomolgus monkey liver microsomes assessed as DPH-123554 metabolite level at 100 uM after 1 hr in presence of NADPH; assay type: ADME, Macaca fascicularis; procedure, shortened: as §4
[7] = Drug metabolism in mouse liver microsomes at 100 uM after 1 hr in presence of NADPH; assay type: ADME; procedure, shortened: as §1
[8] = Drug metabolism in rat hepatocytes assessed as DPH-124921 metabolite level at 25 uM after 3 hrs by LC-MS/MS analysis; assay type: ADME, cell-based, Hepatocyte; procedure, shortened: as §2
[9] = Drug metabolism in cynomolgus monkey cryopreserved hepatocytes assessed as BMS-572273 metabolite level at 25 uM after 3 hrs by LC-MS/MS analysis; assay type: ADME, cell-based, Macaca fascicularis, Hepatocyte; procedure, shortened: as §3
[10] = Retention time of the compound by HPLC method; assay type: physicochemical
[11] = system: Liver microsome; test: Drug metabolism in beagle dog liver microsomes assessed as DPH-123554 metabolite level at 100 uM after 1 hr in presence of NADPH; assay type: ADME, Canis lupus familiaris; procedure, shortened: as §4
[12] = system: Liver microsome; test: Drug metabolism in human liver microsomes assessed as DPH-123554 metabolite level at 100 uM after 1 hr in presence of NADPH; assay type: ADME; procedure, shortened: as §1
[13] = system: Liver microsome; test: Drug metabolism in dog liver microsomes at 100 uM after 1 hr in presence of NADPH; assay type: ADME, Canis lupus familiaris; procedure, shortened: as §1
[14] = Drug metabolism in mouse hepatocytes at 25 uM after 3 hrs by LC-MS/MS analysis; assay type: ADME, cell-based, Hepatocyte; procedure, shortened: as §2
[15] = Drug metabolism in cynomolgus monkey liver microsomes assessed as BMS-572273 metabolite level at 100 uM after 1 hr in presence of NADPH; assay type: ADME, Macaca fascicularis; procedure, shortened: as §4
[16] = system: Liver microsome; test: Detection of compound level in rat liver microsomes treated with 100 uM of BMS-562086 after 1 hr by LC-MS/MS analysis
[17] = Drug metabolism in mouse hepatocytes assessed as DPH-124921 metabolite level at 25 uM after 3 hrs by LC-MS/MS analysis; assay type: ADME, cell-based, Hepatocyte; procedure, shortened: as §2
[18] = Drug metabolism in rat hepatocytes at 25 uM after 3 hrs by LC-MS/MS analysis; assay type: ADME, cell-based, Hepatocyte; procedure, shortened: as §2
[19] = Drug metabolism in mouse hepatocytes assessed as DPH-123554 metabolite level at 25 uM after 3 hrs by LC-MS/MS analysis; assay type: ADME, cell-based, Hepatocyte; procedure, shortened: as §2
[20] = Drug metabolism in rat hepatocytes assessed as DPH-123554 metabolite level at 25 uM after 3 hrs by LC-MS/MS analysis; assay type: ADME, cell-based, Hepatocyte; procedure, shortened: as §2
[21] = Detection of compound level in beagle dog hepatocytes treated with 25 uM of BMS-562086 after 3 hrs by LC-MS/MS analysis; assay type: ADME, cell-based, Canis lupus familiaris, Hepatocyte; procedure, shortened: as §3
[22] = system: Liver microsome; test: Drug metabolism in rat liver microsomes assessed as DPH-124921 metabolite level at 100 uM after 1 hr in presence of NADPH; assay type: ADME; procedure, shortened: as §1
[23] = system: Liver microsome; test: Drug metabolism in human liver microsomes assessed as BMS-572273 metabolite level at 100 uM after 1 hr in presence of NADPH; assay type: ADME; procedure, shortened: as §1
[24] = system: Liver microsome; test: Detection of compound level in beagle dog liver microsomes treated with 100 uM of BMS-562086 after 1 hr by LC-MS/MS analysis
[25] = Detection of compound level in mouse liver microsomes treated with BMS-562086 by LC-MS/MS analysis
[26] = system: Liver microsome; test: Drug metabolism in human liver microsomes assessed as DPH-124921 metabolite level at 100 uM after 1 hr in presence of NADPH; assay type: ADME; procedure, shortened: as §1
[27] = Drug metabolism in cynomolgus monkey cryopreserved hepatocytes at 25 uM after 3 hrs by LC-MS/MS analysis; assay type: ADME, cell-based, Macaca fascicularis, Hepatocyte; procedure, shortened: as §3
[28] = system: Liver microsome; test: Drug metabolism in dog liver microsomes assessed as DPH-124921 metabolite level at 100 uM after 1 hr in presence of NADPH; assay type: ADME, Canis lupus familiaris; procedure, shortened: as §4
[29] = system: Liver microsome; test: Drug metabolism in human liver microsomes at 100 uM after 1 hr in presence of NADPH; assay type: ADME; procedure, shortened: as §1
[30] = Drug metabolism in beagle dog hepatocytes assessed as DPH-123554 metabolite level at 25 uM after 3 hrs by LC-MS/MS analysis; assay type: ADME, cell-based, Canis lupus familiaris, Hepatocyte; procedure, shortened: as §3
[31] = Drug metabolism in mouse liver microsomes assessed as DPH-124921 metabolite level at 100 uM after 1 hr in presence of NADPH; assay type: ADME; procedure, shortened: as §1
[32] = system: Hepatocyte; test: Detection of compound level in human cryopreserved hepatocytes treated with 25 uM of BMS-562086 after 3 hrs by LC-MS/MS analysis; assay type: ADME, cell-based; procedure, shortened: as §3
[33] = Drug metabolism in cynomolgus monkey cryopreserved hepatocytes assessed as DPH-124921 metabolite level at 25 uM after 3 hrs by LC-MS/MS analysis; assay type: ADME, cell-based, Macaca fascicularis, Hepatocyte; procedure, shortened: as §3
[34] = system: Hepatocyte; test: Detection of compound level in mouse hepatocytes treated with 25 uM of BMS-562086 after 3 hrs by LC-MS/MS analysis; assay type: ADME, cell-based; procedure, shortened: as §3
[35] = Drug metabolism in human cryopreserved hepatocytes assessed as DPH-124921 metabolite level at 25 uM after 3 hrs by LC-MS/MS analysis; assay type: ADME, cell-based, Hepatocyte; procedure, shortened: as §2

SMILES | Drug metabolism [1] | Drug metabolism [2] | Drug metabolism [3] | Drug metabolism [4] | Drug metabolism [5] | Drug metabolism [6] | Drug metabolism [7] | Drug metabolism [8] | Drug metabolism [9] | Retention_time [10] | Drug metabolism [11] | Drug metabolism [12] | Drug metabolism [13] | Drug metabolism [14] | Drug metabolism [15] | Drug metabolism [16] | Drug metabolism [17] | Drug metabolism [18] | Drug metabolism [19] | Drug metabolism [20] | also measured
COc1ccc(-c2c(C)nn3c(O)nc(C)nc23)c(C)n1 | metabolite_detected | metabolite_detected | metabolite_detected | metabolite_detected | metabolite_detected | metabolite_detected | metabolite_detected | metabolite_detected | metabolite_detected | 25.6 min | metabolite_detected | metabolite_detected | metabolite_detected | metabolite_detected | metabolite_detected | metabolite_detected | metabolite_detected | metabolite_detected | metabolite_detected | metabolite_detected | Drug metabolism [21]: metabolite_detected; Drug metabolism [22]: metabolite_detected; Drug metabolism [23]: metabolite_detected; Drug metabolism [24]: metabolite_detected; Drug metabolism [25]: metabolite_detected; Drug metabolism [26]: metabolite_detected; Drug metabolism [27]: metabolite_detected; Drug metabolism [28]: metabolite_detected; Drug metabolism [29]: metabolite_detected; Drug metabolism [30]: metabolite_detected; Drug metabolism [31]: metabolite_detected; Drug metabolism [32]: metabolite_detected; Drug metabolism [33]: metabolite_detected; Drug metabolism [34]: metabolite_detected; Drug metabolism [35]: metabolite_detected
CC[C@@H](C)Nc1nc(C)nc2c(-c3ccc(OC)nc3C)c(C)nn12 [PEXACERFONT] | metabolite_detected | metabolite_detected | metabolite_detected | metabolite_detected | metabolite_detected | metabolite_detected | metabolite_detected | metabolite_detected | metabolite_detected | 52.2 min | metabolite_detected | metabolite_detected | metabolite_detected | metabolite_detected | metabolite_detected | metabolite_detected | metabolite_detected | metabolite_detected | metabolite_detected | metabolite_detected | Drug metabolism [21]: metabolite_detected; Drug metabolism [22]: metabolite_detected; Drug metabolism [23]: metabolite_detected; Drug metabolism [24]: metabolite_detected; Drug metabolism [25]: metabolite_detected; Drug metabolism [26]: metabolite_detected; Drug metabolism [27]: metabolite_detected; Drug metabolism [28]: metabolite_detected; Drug metabolism [29]: metabolite_detected; Drug metabolism [30]: metabolite_detected; Drug metabolism [31]: metabolite_detected; Drug metabolism [32]: metabolite_detected; Drug metabolism [33]: metabolite_detected; Drug metabolism [34]: metabolite_detected; Drug metabolism [35]: metabolite_detected
